This is a sample that favours compounds with a hit; in the whole collection about 6.4% have one here.
TbMetRS inhib = Trypanosoma brucei MetRS inhibition. 0.4% of 360,000 active. purified T. brucei MetRS, ATP depletion, Kinase-Glo luminescence. AID 624268. inhibition, % at 11.9 µM;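 active = inhibition above a per-plate cutoff of the control wells' mean inhibition plus 3 SD, cut at about 5.5% in these data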
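Measured by: Kinase-Glo luciferase luminescence reporting remaining unconsumed ATP. Material: purified T. brucei MetRS enzyme. Doses: 11.9 µM compound single dose, 0.9% DMSO. Medium: HEPES buffer containing pyrophosphatase, BSA, spermine, DTT. Times: 15 min preincubation, 2 h reaction, all 25 °C. Reagent: methionine, ATP and bulk E. coli tRNA.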
MPTP block = inhibitors of mitochondrial permeability transition pore | isolated mouse mitochondria, Ca2+ swelling absorbance, 30 min | inhibition, % at 10 µM | 1.4% of 360,000 active | AID 602449;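 active = inhibition of 50% or more, scaled per plate between neutral and stimulator controls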
NR3A LBD binder = NR3A (human) ligand-binding domain modulation | NR3A LBD differential scanning fluorimetry, Tm shift; 0% = protein alone, 100% = glycine-bound protein | 2.5% of 340,000 active | Tm shift relative to glycine control, % at 25 µM;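 active = melting temperature shift of at least 10% of the positive control shift, at one fixed dose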
WT yeast gro inh = growth inhibition of WT yeast, mitochondrial fusion screen. AID 1362. inhibition, % at 10 µM. mitochondrial fusion phenotypic screen, WT strain. 2.1% of 190,000 active; in the data active = inhibition above about 58%; tested in S. cerevisiae
EBV gp42 inh = inhibitors of Epstein-Barr virus glycoprotein 42; Q1HVG2; 0.42% of 220,000 active; inhibition, % (tested at 21.74 µM); Fluorescence polarization binding assay, mP read-out; in the data active = inhibition above about 50%
Target sequence (Q1HVG2 whole entry, looked up): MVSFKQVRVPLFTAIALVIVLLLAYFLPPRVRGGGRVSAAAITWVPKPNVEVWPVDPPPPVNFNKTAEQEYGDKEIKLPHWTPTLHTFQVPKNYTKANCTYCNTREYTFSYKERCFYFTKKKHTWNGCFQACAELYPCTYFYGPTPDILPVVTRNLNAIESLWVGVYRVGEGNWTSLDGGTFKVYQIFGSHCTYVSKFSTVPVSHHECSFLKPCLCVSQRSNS
CHOP inhibitor = CHOP inhibition in unfolded protein response; CHO-K1 CHOP-promoter luciferase, tunicamycin-induced, 15-18 h; AID 2732; 3.8% of 220,000 active; inhibition, % at 10 µM;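 active = compounds that reduced the stress-induced luciferase reporter signal by more than about 70% of percent inhibition, limit read from the data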
MPTP counter = membrane potential counter-screen of mitochondrial pore inhibitors | shares compounds with MPTP block | isolated mitochondria, Rhodamine 123 fluorescence | inhibition, % at 10 µM | 78% of 5,000 active; in the data active = inhibition above about 22%
Large screens that a line does not name were inactive (follow-up assays come after a bar, where shown).

CC1CC(C)CN(c2nc3c(c(=O)[nH]c(=O)n3C)n2CCSc2nc3ccccc3o2)C1 (stereo not drawn)	none (no result: TbMetRS inhib, MPTP block, NR3A LBD binder, EBV gp42 inh, CHOP inhibitor)
Cn1cc(Cc2ccc(C(=O)N3CCOCC3)cn2)c2ccccc21	none (no result: NR3A LBD binder, WT yeast gro inh, EBV gp42 inh, CHOP inhibitor)
COC(=O)CSc1nnc(C)c(=O)[nH]1	none
Cc1nc2ccc(NS(=O)(=O)c3ccc4c(c3)OCCO4)cc2s1	MPTP block 96 | MPTP counter 97
COc1cccc(NC(=O)Nc2cc(Cl)ccc2C)c1	MPTP block 92, NR3A LBD binder 21 | MPTP counter 82
COc1ccc(OC)c(S(=O)(=O)N2c3ccccc3CC2C)c1 (stereo not drawn)	none
CC(C)=NOc1nc(N(C)C)nc(N2CCOCC2)n1	none (no result: WT yeast gro inh)
Cc1sc2ncnc(N3CCN(CCOc4ccc(Cl)cc4)CC3)c2c1C	MPTP block 100, CHOP inhibitor 92 | MPTP counter 102
COCCn1c(COc2ccccc2)nnc1SCC(N)=O	none (no result: WT yeast gro inh, EBV gp42 inh, CHOP inhibitor)
Cc1ccc(C(C#N)c2ccc3c(C(F)(F)F)cc(C(F)(F)F)nc3n2)cc1 (stereo not drawn)	MPTP block 113, WT yeast gro inh 69 | MPTP counter 68
CCn1c(O)c(C=Nc2ccccc2)sc1=S	none (no result: TbMetRS inhib, MPTP block)
CCc1ccc(Nc2n[n+](-c3ccccc3)c(-c3c(Cl)cccc3Cl)s2)cc1	MPTP block 100 (no result: WT yeast gro inh, EBV gp42 inh, CHOP inhibitor) | MPTP counter 112
Cc1cccnc1CN1CCN(C(=O)c2cc(COc3ccc4ncccc4c3)on2)CC1	MPTP block 104 | MPTP counter 102
COc1ccc(COC(=O)c2cccc(S(=O)(=O)N3CCN(C(C)=O)CC3)c2)cc1F	MPTP block 56 (no result: WT yeast gro inh, EBV gp42 inh, CHOP inhibitor) | MPTP counter 45
C=CCNC(=O)c1ccccc1NC(=O)c1ccc(Cl)c(S(=O)(=O)Nc2cc(C)ccc2C)c1	none
COc1cccc(-c2sc3ccc(OC)cc3c2-c2ccc(OCCN(C)C)cc2)c1	none (no result: WT yeast gro inh, EBV gp42 inh, CHOP inhibitor)
N#C/C(=N\Nc1ccc(Cl)cc1)C(=N)N1CCCCC1	none
O=C(Nc1ncc2c(n1)-c1ccccc1CC2)c1cccs1	none
O=C(NNc1ccnc2cc(Cl)ccc12)C1CCCCC1	MPTP block 99 | MPTP counter 90
COC(=O)C1=NN(C(=O)c2cccc(Br)c2)C(O)(c2ccc(Cl)cc2)C1 (stereo not drawn)	MPTP block 66.6 | MPTP counter 73.2
COc1cccc(NC(=O)c2cnc(SC)nc2)c1	none (no result: WT yeast gro inh, EBV gp42 inh, CHOP inhibitor)
Cc1cnc(C(=O)N2CCN(S(=O)(=O)c3cc(C(F)(F)F)cc(C(F)(F)F)c3)CC2)cn1	MPTP block 88 (no result: WT yeast gro inh, EBV gp42 inh, CHOP inhibitor) | MPTP counter 105
Cc1cccc(C)c1N1CCN(C(c2cc3ccccc3o2)c2nnnn2C(C)(C)C)CC1 (stereo not drawn)	MPTP block 87 (no result: NR3A LBD binder, WT yeast gro inh, EBV gp42 inh, CHOP inhibitor) | MPTP counter 57
COc1ccc(C(=O)Oc2cc(/C=N/NC(N)=S)ccc2OC)cc1	none
N#CCSc1nc2c(cc1C#N)CCCC2	none
O=C(Nc1ccc(Cl)cc1)Nc1ccccc1Sc1ncc([N+](=O)[O-])s1	MPTP block 86, NR3A LBD binder 13 (no result: WT yeast gro inh) | MPTP counter 73
Cc1cc(Cl)ccc1NC(=S)NCc1ccc(Cl)cc1	MPTP block 84 | MPTP counter 99
C[C@H](CO)N1C[C@H](C)[C@@H](CN(C)Cc2ccc(Cl)c(Cl)c2)Oc2c(NC(=O)CCC(F)(F)F)cccc2C1=O	none (no result: WT yeast gro inh, EBV gp42 inh, CHOP inhibitor)
N#C/C(=C\c1ccc(O)cc1)c1nc2ccccc2o1	MPTP block 87.0 (no result: WT yeast gro inh) | MPTP counter 89.8
CC(C)OC(=O)c1c(NC(=O)c2cnn3c2NC(c2ccccc2)CC3C(F)F)sc2c1CCCC2 (stereo not drawn)	none (no result: TbMetRS inhib, MPTP block, NR3A LBD binder)
CSc1ccccc1NC(=S)Nc1cccc(C(F)(F)F)c1	MPTP block 94 | MPTP counter 92
CCOc1ccccc1CNCCO	none
Cc1nc(Nc2cccc(C(F)(F)F)c2)nc2c1C(=O)CC(C)C2 (stereo not drawn)	none
COc1ccccc1/C=C/C(=O)c1cc(Br)ccc1OC(=O)c1ccco1	MPTP block 57 (no result: WT yeast gro inh, EBV gp42 inh, CHOP inhibitor) | MPTP counter inactive
Cc1cc(NC(=O)/C(C#N)=C/c2ccco2)n(-c2ccccc2)n1	none
CCOc1ccc2nc(NC(=O)Nc3ccccc3)sc2c1	MPTP block 90, NR3A LBD binder 35 | MPTP counter 74
